In ChEMBL document CHEMBL2202999, “Synthesis of bivalent lactosides and their activity as sensors for differences between lectins in inter- and intrafamily comparisons” (Bioorg Med Chem Lett, 2012):

Columns and labels:
[1] = Inhibition of binding of biotinylated chicken galectin-8N to surface immobilized asialofetuin by solid phase assay relative to free lactose; set-up: species or system Gallus gallus
Outline: (§1)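 Asialofetuin was adsorbed to microtiter wells at a constant coating amount, and its N-glycans served as ligand. Biotinylated lectin at a lectin-specific concentration was added with inhibitor. IC50 (mM) was normalized to lactose, and potency was expressed relative to free lactose. Assays were run in triplicate across up to five independent series.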

[2] = Inhibition of binding of biotinylated chicken galectin-8N to surface immobilized asialofetuin by solid phase assay; set-up: species or system Gallus gallus; outline: as §1
[3] = Inhibition of binding of biotinylated chicken galectin-8L to surface immobilized asialofetuin by solid phase assay relative to free lactose; set-up: species or system Gallus gallus
Outline: (§2)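 Asialofetuin was adsorbed to microtiter wells at a constant coating amount, and its N-glycans served as ligand. Biotinylated lectin at a lectin-specific concentration was added with inhibitor. Assays were run in triplicate across up to five independent series.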

[4] = Inhibition of binding of biotinylated chicken galectin-8L to surface immobilized asialofetuin by solid phase assay; set-up: species or system Gallus gallus; outline: as §1
[5] = Inhibition of binding of biotinylated chicken galectin-8S to surface immobilized asialofetuin by solid phase assay relative to free lactose; set-up: species or system Gallus gallus; outline: as §1
[6] = Inhibition of binding of biotinylated chicken galectin-8S to surface immobilized asialofetuin by solid phase assay; set-up: species or system Gallus gallus; outline: as §1
Galectin-3 [7] = molecular target: T1, Galectin-3 (Gallus gallus, UniProt A4GTP0); assay: Inhibition of binding of biotinylated truncated chicken galectin-3 to surface immobilized asialofetuin by solid phase assay relative to free lactose; outline: as §2
T1 sequence (A4GTP0 whole entry): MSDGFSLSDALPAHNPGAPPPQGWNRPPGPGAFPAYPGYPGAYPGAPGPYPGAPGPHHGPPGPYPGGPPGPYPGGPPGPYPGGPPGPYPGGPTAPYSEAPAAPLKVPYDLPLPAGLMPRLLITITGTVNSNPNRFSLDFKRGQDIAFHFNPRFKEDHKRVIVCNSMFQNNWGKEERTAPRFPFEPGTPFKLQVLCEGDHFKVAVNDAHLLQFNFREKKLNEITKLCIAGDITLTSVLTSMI

Galectin-3 [8] = molecular target: T1, Galectin-3; assay: Inhibition of binding of biotinylated truncated chicken galectin-3 to surface immobilized asialofetuin by solid phase assay; outline: as §2
Galectin-3 [9] = molecular target: T1, Galectin-3; assay: Inhibition of binding of biotinylated chicken galectin-3 to surface immobilized asialofetuin by solid phase assay relative to free lactose; outline: as §1
Galectin-3 [10] = molecular target: T1, Galectin-3; assay: Inhibition of binding of biotinylated chicken galectin-3 to surface immobilized asialofetuin by solid phase assay; outline: as §2
[11] = Inhibition of binding of biotinylated chicken galectin-2 to surface immobilized asialofetuin by solid phase assay relative to free lactose; set-up: species or system Gallus gallus; outline: as §1
[12] = Inhibition of binding of biotinylated chicken galectin-2 to surface immobilized asialofetuin by solid phase assay; set-up: species or system Gallus gallus; outline: as §1
[13] = molecular target: T2, Beta-galactoside-binding lectin (Gallus gallus, UniProt P07583); assay: Inhibition of binding of biotinylated chicken galectin-1B to surface immobilized asialofetuin by solid phase assay; outline: as §1
T2 sequence (P07583 whole entry): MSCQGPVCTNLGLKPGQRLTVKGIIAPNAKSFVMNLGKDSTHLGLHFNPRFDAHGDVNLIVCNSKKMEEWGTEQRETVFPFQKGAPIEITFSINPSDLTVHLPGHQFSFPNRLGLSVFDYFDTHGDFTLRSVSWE

[14] = Inhibition of binding of biotinylated Erythrina crista-galli agglutinin to surface immobilized asialofetuin by solid phase assay relative to free lactose; outline: as §1
[15] = Inhibition of binding of biotinylated Erythrina crista-galli agglutinin to surface immobilized asialofetuin by solid phase assay; outline: as §2
[16] = Inhibition of binding of biotinylated Viscum album agglutinin to surface immobilized asialofetuin by solid phase assay relative to free lactose; outline: as §2
[17] = Inhibition of binding of biotinylated Viscum album agglutinin to surface immobilized asialofetuin by solid phase assay; outline: as §1
[18] = molecular target: T2, Beta-galactoside-binding lectin; assay: Inhibition of binding of biotinylated chicken galectin-1B to surface immobilized asialofetuin by solid phase assay relative to free lactose; outline: as §1
[19] = Inhibition of binding of biotinylated chicken galectin-1A to surface immobilized asialofetuin by solid phase assay relative to free lactose; set-up: species or system Gallus gallus; outline: as §1
[20] = Inhibition of binding of biotinylated chicken galectin-1A to surface immobilized asialofetuin by solid phase assay; set-up: species or system Gallus gallus; outline: as §1
SW480 = assay: Inhibition of binding of biotinylated Erythrina crista-galli agglutinin to SW480 cells at 0.2 mM by cytofluorometry; format: cell-based
Outline: (§3)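 Labeled lectin, with or without inhibitor, was incubated with aliquots of cell suspensions from the same passage: human SW480 colon adenocarcinoma cells for Erythrina agglutinin, CHO cells for the galectins. Binding was quantified by cytofluorometry as % positive cells and mean fluorescence intensity. Readings were normalized between a lectin-only control (100%) and a no-lectin background (0%). Runs were done in triplicate across at least three independent series.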

CHO = assay: Inhibition of binding of biotinylated chicken galectin-8S to CHO cells at 1 mM by cytofluorometry; format: cell-based; conditions: Gallus gallus; outline: as §3
[21] = molecular target: Galectin-3 (Gallus gallus) (UniProt A4GTP0); assay: (§4) Inhibition of binding of biotinylated truncated chicken galectin-3 to CHO cells at 2 mM by cytofluorometry; format: cell-based; outline: as §3
[22] = molecular target: Galectin-3 (Gallus gallus) (UniProt A4GTP0); assay: (§5) Inhibition of binding of biotinylated chicken galectin-3 to CHO cells at 1 mM by cytofluorometry; format: cell-based; outline: as §3
[23] = molecular target: T3, Galectin-3 (Gallus gallus) (UniProt A4GTP0); assay: as §4; format: cell-based; outline: as §3; remark: listed apart in the source
T3 sequence (whole entry): T1 sequence (A4GTP0 whole entry)

[24] = molecular target: T3, Galectin-3 (Gallus gallus); conditions: CHO, 0.25 mM
[25] = molecular target: T3, Galectin-3 (Gallus gallus); assay: as §5; format: cell-based; outline: as §3; remark: listed apart in the source

relative potency [1] | IC50 [2] [µM] | IC50 [3] [mM] | IC50 [4] [mM] | IC50 [5] [mM] | IC50 [6] [mM] | IC50 (Galectin-3 [7]) [µM] | IC50 (Galectin-3 [8]) [mM] | relative potency (Galectin-3 [9]) | IC50 (Galectin-3 [10]) [µM] | relative potency [11] | IC50 [12] [mM] | IC50 [13] [µM] | relative potency [14] | IC50 [15] [mM] | relative potency [16] | IC50 [17] [µM] | relative potency [18] | IC50 [20] [µM] | Compound | inhibition (SW480) [%] | other results
4 | 400 | 2.1 | 2.4 | 0.6 | 3 | 900 | 5 | 78.6 | 14 | 9.2 | 0.65 | 460 | 0.8 | 1.3 | 0.5 | 1300 | 8.7 | 1400 | C=CC[C@@H]1O[C@@H](C(=O)NCc2ccc(CNC(=O)[C@H]3O[C@H](CC=C)[C@H](OCc4ccccc4)[C@@H](OCc4ccccc4)[C@@H]3OCc3cn([C@@H]4O[C@H](CO)[C@@H](O[C@@H]5O[C@H](CO)[C@H](O)[C@H](O)[C@H]5O)[C@H](O)[C@H]4O)nn3)cc2)[C@H](OCc2cn([C@@H]3O[C@H](CO)[C@@H](O[C@@H]4O[C@H](CO)[C@H](O)[C@H](O)[C@H]4O)[C@H](O)[C@H]3O)nn2)[C@@H](OCc2ccccc2)[C@@H]1OCc1ccccc1 |  | relative potency [19]: 0.5
5.3 | 300 | 8.3 | 0.6 | 4.5 | 0.4 | 800 | 5.3 | 13.8 | 80 | 8.6 | 0.7 | 600 | 1.4 | 0.8 | 2.5 | 240 | 6.7 | 1600 | O=C1NCc2ccc(cc2)CNC(=O)[C@@H]2O[C@@H](C/C=C/C[C@H]3O[C@H]1[C@@H](OCc1cn([C@@H]4O[C@H](CO)[C@@H](O[C@@H]5O[C@H](CO)[C@H](O)[C@H](O)[C@H]5O)[C@H](O)[C@H]4O)nn1)[C@H](OCc1ccccc1)[C@H]3OCc1ccccc1)[C@@H](OCc1ccccc1)[C@H](OCc1ccccc1)[C@H]2OCc1cn([C@@H]2O[C@H](CO)[C@@H](O[C@@H]3O[C@H](CO)[C@H](O)[C@H](O)[C@H]3O)[C@H](O)[C@H]2O)nn1 | 88 | relative potency [19]: 0.3
 |  |  |  |  |  |  |  |  |  |  |  |  |  |  |  |  |  |  | LACTOSE, ANHYDROUS [listing 1 of 2 here] | 86 | inhibition (CHO): 39%; inhibition [21]: 67%; inhibition [22]: 75%
 | 1600 |  | 5 |  | 1.8 |  |  |  |  |  | 6 |  |  |  |  | 600 |  | 500 | LACTOSE, ANHYDROUS [listing 2 of 2 here] |  | 
3.2 | 500 | 2.8 | 1.8 | 2.6 | 0.7 | 1500 | 3.1 | 15.7 | 70 | 5 | 1.2 | 1500 | 1.8 | 0.6 | 4.6 | 130 | 2.7 | 220 | OC[C@H]1O[C@@H](O[C@H]2[C@H](O)[C@@H](O)[C@H](n3cc(-c4ccc(-c5cn([C@@H]6O[C@H](CO)[C@@H](O[C@@H]7O[C@H](CO)[C@H](O)[C@H](O)[C@H]7O)[C@H](O)[C@H]6O)nn5)cc4)nn3)O[C@@H]2CO)[C@H](O)[C@@H](O)[C@H]1O | 85 | inhibition (CHO): 34%; inhibition [23]: 44%; relative potency [19]: 2.3; inhibition [24]: 39%
 | 800 |  | 4.5 | 0.7 | 2.5 |  | 4.2 |  | 600 |  | 1.4 | 1300 |  | 1.2 |  | 550 |  | 360 | O=C(/C=C/C(=O)N[C@@H]1O[C@H](CO)[C@@H](O[C@@H]2O[C@H](CO)[C@H](O)[C@H](O)[C@H]2O)[C@H](O)[C@H]1O)N[C@@H]1O[C@H](CO)[C@@H](O[C@@H]2O[C@H](CO)[C@H](O)[C@H](O)[C@H]2O)[C@H](O)[C@H]1O | 89 | inhibition (CHO): 70%; inhibition [23]: 47%; inhibition [25]: 45%
